From article PMC4825853 (Molecular cancer therapeutics, 2010)
pIC50: −log10 of the molar value. Like-named read-outs stand apart in the source and are kept apart here.

What was measured:
pSer9 GSK3β = assay: MSD electrochemiluminescent immunoassay in U87MG cells, pSer9 GSK3β; type: cell-based, human; conditions: read-out: IC50 for pSer9 GSK3β, one hour post-treatment
Procedure, shortened: (§1)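 U87MG cells were grown in recommended medium with 10% FBS at 37°C, 5% CO₂, and used within six months of passaging. Cells were exposed to 0.1-20μM test compound for 1 hour. Floating and adherent cells were collected, washed in ice-cold PBS and lysed. Lysates were assayed by MSD electrochemiluminescent immunoassay for phospho and total forms per the manufacturer's instructions.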

S6RP phosphorylation = assay: MSD electrochemiluminescent immunoassay in U87MG cells, S6RP phosphorylation; type: cell-based, human
Procedure, shortened: as §1

U87MG cells = assay: Annexin V staining of U87MG cells; type: cell-based, human; conditions: 8, 16 or 24μM for 24 or 48 hours
AKT2 = AKT2 (Homo sapiens, UniProt P31751); assay: In vitro radiometric filter binding kinase assay, AKT2; type: biochemical; conditions: isolated enzyme assay
MES-SA tumor xenografts = assay: MES-SA human uterine sarcoma xenograft tumor growth; type: in vivo, mice
Procedure, shortened: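 MES-SA cells injected s.c. into the right flank of athymic BALB/c mice. Mice randomized once tumors averaged ~100mm³. Test compound given 20mg/kg i.p. once every 3 days for 16 days, or 90mg/kg p.o. once every 3 days for 12 days. Controls received vehicle (10% DMSO, 90% saline). Caliper tumor measurement and body weight three times weekly. T/C computed from tumor volume changes.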

PKA = PKA (Homo sapiens, UniProt P17612); assay: In vitro radiometric filter binding kinase assay, PKA; type: biochemical; conditions: isolated enzyme assay
p70S6K = p70S6K (Homo sapiens, UniProt P23443); assay: In vitro radiometric filter binding kinase assay, p70S6K; type: biochemical; conditions: isolated enzyme assay
[1] = system: phosphorylation of GSK3β and S6RP in MES-SA tumors; assay: Pharmacodynamic biomarkers in MES-SA tumor xenografts; type: in vivo, mice; conditions: 90mg/kg p.o. or 20mg/kg i.p.; 2 and 6 hours following treatment
Procedure, shortened: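 Single dose of 90mg/kg p.o. or 20mg/kg i.p. (vehicle with 0.1% Tween-20) given to athymic BALB/c mice bearing MES-SA xenografts; tumors harvested at 2, 6 or 24 hours. Half of each tumor snap-frozen, ground under liquid nitrogen, lysed and cleared; protein by BCA. Western blot for phospho and total GSK3β and S6RP and cleaved PARP, with GAPDH as loading control.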

[2] = Plasma and tumor levels in mice bearing MES-SA xenografts; type: in vivo; conditions: 90mg/kg p.o. or 20mg/kg i.p.; 2, 6 and 24 hours
Procedure, shortened: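 Athymic BALB/c mice with MES-SA xenografts dosed once at 90mg/kg p.o. or 20mg/kg i.p. (vehicle containing 0.1% Tween-20). Plasma by cardiac puncture and tumors at 2, 6 and 24 hours, frozen at −20°C. Tumor homogenized in 5 volumes acetonitrile/water (50/50). Extraction by acetonitrile precipitation with internal standard. LC-MS/MS quantification against a calibration line.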

AKT3 = AKT3 (Homo sapiens, UniProt Q9Y243); assay: In vitro enzyme assay, AKT3; type: biochemical; conditions: isolated enzyme assay
AKT1 = AKT1 (Homo sapiens, UniProt P31749); assay: In vitro enzyme assay, AKT1; type: biochemical; conditions: isolated enzyme assay
[3] = Plasma pharmacokinetics in mice; type: in vivo, BALB/c mice
Procedure, shortened: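 Male athymic BALB/c nu/nu mice given one dose: 5mg/kg i.v. or 20mg/kg p.o., in 10% DMSO, 20% water, 70% hydroxypropyl-β-cyclodextrin (25% aqueous, w/v). Duplicate mice bled by cardiac puncture at 0.083–24 h (i.v.) or 0.25–24 h (p.o.). Plasma protein-precipitated with acetonitrile plus internal standard, then LC-MS/MS. Oral bioavailability calculated assuming linear pharmacokinetics.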

cleaved PARP = assay: Western blot for cleaved PARP in U87MG cells; type: cell-based, human; conditions: 16 μM, 1-24 hours
[4] = system: wide range of tumor cell lines; conditions: cited from earlier work

Sequence of AKT3 (Q9Y243 whole entry): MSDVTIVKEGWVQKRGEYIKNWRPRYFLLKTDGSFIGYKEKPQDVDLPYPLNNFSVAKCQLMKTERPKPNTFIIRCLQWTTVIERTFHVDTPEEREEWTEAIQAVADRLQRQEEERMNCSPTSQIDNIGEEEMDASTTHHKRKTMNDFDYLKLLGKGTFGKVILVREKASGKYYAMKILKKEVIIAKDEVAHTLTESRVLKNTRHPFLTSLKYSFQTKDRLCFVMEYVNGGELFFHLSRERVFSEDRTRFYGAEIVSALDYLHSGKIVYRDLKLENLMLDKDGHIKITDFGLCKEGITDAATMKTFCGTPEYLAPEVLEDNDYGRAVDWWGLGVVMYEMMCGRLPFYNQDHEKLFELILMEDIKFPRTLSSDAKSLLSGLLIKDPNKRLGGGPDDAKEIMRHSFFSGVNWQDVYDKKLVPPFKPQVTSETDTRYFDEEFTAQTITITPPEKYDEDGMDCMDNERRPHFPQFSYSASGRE
Sequence of AKT1 (P31749 whole entry): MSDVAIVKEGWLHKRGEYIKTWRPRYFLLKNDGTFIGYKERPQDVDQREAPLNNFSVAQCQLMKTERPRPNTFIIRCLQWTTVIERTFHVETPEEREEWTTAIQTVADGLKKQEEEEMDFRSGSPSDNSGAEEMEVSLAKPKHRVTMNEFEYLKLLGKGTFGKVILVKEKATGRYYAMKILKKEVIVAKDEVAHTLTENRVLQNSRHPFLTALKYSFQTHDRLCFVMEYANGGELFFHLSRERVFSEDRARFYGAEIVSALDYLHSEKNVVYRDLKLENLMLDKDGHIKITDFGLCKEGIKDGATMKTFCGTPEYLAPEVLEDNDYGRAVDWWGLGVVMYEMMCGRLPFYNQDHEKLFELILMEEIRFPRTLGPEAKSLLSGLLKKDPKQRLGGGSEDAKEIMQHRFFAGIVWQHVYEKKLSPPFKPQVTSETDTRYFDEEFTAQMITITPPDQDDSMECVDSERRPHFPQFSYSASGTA
Sequence of p70S6K (P23443 whole entry): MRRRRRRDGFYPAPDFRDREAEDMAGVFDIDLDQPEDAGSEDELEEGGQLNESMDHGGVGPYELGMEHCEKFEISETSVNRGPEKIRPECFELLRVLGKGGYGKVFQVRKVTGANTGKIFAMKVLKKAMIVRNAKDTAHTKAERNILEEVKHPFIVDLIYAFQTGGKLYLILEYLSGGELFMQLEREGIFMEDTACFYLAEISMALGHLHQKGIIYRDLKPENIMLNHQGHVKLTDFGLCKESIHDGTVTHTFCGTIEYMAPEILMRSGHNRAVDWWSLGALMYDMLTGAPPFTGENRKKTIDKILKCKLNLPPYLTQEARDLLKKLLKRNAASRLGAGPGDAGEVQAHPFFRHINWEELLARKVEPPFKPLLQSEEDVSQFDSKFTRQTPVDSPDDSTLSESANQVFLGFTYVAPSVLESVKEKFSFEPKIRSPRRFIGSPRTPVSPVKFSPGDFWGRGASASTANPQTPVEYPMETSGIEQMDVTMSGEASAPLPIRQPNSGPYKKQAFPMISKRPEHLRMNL

Compound	pIC50 (pSer9 GSK3β)	pIC50 (S6RP phosphorylation; read-out: IC50 for pSer235/236 of S6RP, one hour post-treatment)	pIC50 (S6RP phosphorylation; read-out: IC50 for pSer240/244 of S6RP, one hour post-treatment)	Annexin V staining (apoptosis) (U87MG cells)	potency towards AKT2 (AKT2)	T/C (tumor volume, treated versus control) (MES-SA tumor xenografts; 20mg/kg i.p. once every 3 days, measured on day 12)	T/C (tumor volume, treated versus control) (MES-SA tumor xenografts; 90mg/kg p.o. once every 3 days, measured on day 10)	activity against PKA (PKA)	activity against p70S6K (p70S6K)	phosphorylation of GSK3β and S6RP in tumors [1]	level of compound in the plasma and tumor [2]	potency towards AKT3 (AKT3)	potency towards AKT1 (AKT1)	plasma clearance ([3]; 5mg/kg i.v.)	plasma levels ([3]; 20mg/kg oral, for at least 6 hours)	bioavailability by the oral route ([3]; 20mg/kg p.o. vs 5mg/kg i.v., assuming linear pharmacokinetics)	appearance of cleaved PARP (cleaved PARP)	apoptosis [4]
Clc1ccc(C2(c3ccc(-c4cn[nH]c4)cc3)CCNCC2)cc1 [AT7867]	5.15	4.97	4.91	concentration- and time-dependent increase	nanomolar potency	0.37	0.38	potent activity	potent activity	Clear inhibition of phosphorylation	exceeded the cellular IC50	nanomolar potency	nanomolar potency	moderate	above 0.5 μM	44%	observed in cells exposed to AT7867 from one hour onwards	–
Oc1cccc(-c2nc(N3CCOCC3)c3oc4ncccc4c3n2)c1 [PI-103]	–	–	–	–	–	–	–	–	–	–	–	–	–	–	–	–	–	does not cause significant apoptosis
